Columns and labels:
[1] = molecular target: T1, Aurora kinase C (Homo sapiens) (UniProt Q9UQB9); test: Inhibition of human recombinant AurC at 500 nM in presence of ATP by radiometric assay relative to control
T1 sequence (whole entry): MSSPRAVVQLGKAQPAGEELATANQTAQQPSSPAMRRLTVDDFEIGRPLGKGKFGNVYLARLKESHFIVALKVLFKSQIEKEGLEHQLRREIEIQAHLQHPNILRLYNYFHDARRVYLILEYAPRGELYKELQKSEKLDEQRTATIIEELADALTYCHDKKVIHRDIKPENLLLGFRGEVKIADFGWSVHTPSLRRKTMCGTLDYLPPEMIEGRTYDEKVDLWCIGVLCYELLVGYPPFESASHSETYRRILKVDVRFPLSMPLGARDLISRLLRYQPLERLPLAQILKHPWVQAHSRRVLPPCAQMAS
How it was run: (§1)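 Part of a radiometric in vitro activity panel of 327 recombinant human kinases. Each kinase was tested in duplicate at one inhibitor concentration. Activity remaining was expressed as a percentage of the vehicle control, and percent inhibition was taken as 100 minus that value.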

[2] = molecular target: T2, G protein-coupled receptor kinase 3 (Homo sapiens) (UniProt P35626); test: Inhibition of human recombinant BARK2 at 500 nM in presence of ATP by radiometric assay relative to control; how it was run: as §1
T2 sequence (whole entry): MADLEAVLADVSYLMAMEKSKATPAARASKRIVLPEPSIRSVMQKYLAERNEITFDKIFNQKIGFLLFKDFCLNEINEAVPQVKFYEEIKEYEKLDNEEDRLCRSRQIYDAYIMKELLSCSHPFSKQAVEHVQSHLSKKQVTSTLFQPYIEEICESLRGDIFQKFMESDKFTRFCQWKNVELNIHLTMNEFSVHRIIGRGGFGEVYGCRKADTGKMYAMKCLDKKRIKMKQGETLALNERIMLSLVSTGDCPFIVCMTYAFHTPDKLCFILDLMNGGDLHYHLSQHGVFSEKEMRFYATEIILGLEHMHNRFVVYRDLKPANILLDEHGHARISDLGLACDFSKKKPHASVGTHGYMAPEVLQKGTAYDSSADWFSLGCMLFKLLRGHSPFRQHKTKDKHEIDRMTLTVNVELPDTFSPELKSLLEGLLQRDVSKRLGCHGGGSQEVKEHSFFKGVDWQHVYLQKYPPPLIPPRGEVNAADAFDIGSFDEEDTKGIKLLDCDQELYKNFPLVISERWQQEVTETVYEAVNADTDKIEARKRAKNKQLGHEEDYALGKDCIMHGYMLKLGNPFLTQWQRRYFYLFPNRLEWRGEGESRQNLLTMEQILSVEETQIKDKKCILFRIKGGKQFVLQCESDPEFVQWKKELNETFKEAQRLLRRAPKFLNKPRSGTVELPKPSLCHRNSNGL

[3] = molecular target: T3, Myotonin-protein kinase (Homo sapiens) (UniProt Q09013); test: Inhibition of human recombinant DMPK1 at 500 nM in presence of ATP by radiometric assay relative to control
T3 sequence (whole entry): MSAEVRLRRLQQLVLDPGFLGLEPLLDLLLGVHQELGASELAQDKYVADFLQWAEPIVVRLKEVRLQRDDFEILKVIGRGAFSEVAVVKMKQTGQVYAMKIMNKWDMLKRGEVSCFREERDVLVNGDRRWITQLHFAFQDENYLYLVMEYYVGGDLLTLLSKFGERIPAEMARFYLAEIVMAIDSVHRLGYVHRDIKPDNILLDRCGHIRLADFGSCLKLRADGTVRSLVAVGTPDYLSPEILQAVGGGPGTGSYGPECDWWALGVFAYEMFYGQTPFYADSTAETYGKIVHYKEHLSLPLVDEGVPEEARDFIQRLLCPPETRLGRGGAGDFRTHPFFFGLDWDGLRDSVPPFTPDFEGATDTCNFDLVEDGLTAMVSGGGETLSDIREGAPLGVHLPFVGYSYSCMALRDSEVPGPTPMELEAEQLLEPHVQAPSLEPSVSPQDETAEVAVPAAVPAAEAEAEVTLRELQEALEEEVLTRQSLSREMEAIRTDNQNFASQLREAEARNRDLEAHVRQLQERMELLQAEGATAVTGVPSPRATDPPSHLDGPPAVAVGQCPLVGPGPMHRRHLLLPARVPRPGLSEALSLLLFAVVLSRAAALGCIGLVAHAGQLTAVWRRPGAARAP

[4] = molecular target: Receptor tyrosine-protein kinase erbB-4 (Homo sapiens) (UniProt Q15303); test: Inhibition of human recombinant ErbB4 at 500 nM in presence of ATP by radiometric assay relative to control
[5] = molecular target: Mast/stem cell growth factor receptor Kit (Homo sapiens) (UniProt P10721); test: Inhibition of human recombinant KIT at 500 nM in presence of ATP by radiometric assay relative to control
[6] = molecular target: Phosphorylase b kinase gamma catalytic chain, skeletal muscle/heart isoform (Homo sapiens) (UniProt Q16816); test: Inhibition of human recombinant PHKg1 at 500 nM in presence of ATP by radiometric assay relative to control
[7] = molecular target: Glycogen synthase kinase-3 beta (Homo sapiens) (UniProt P49841); test: Inhibition of human recombinant GSK3B at 500 nM related to control ULK1
[8] = molecular target: Proto-oncogene tyrosine-protein kinase receptor Ret (Homo sapiens) (UniProt P07949); test: Inhibition of human recombinant RET at 500 nM related to control ULK1
[9] = molecular target: Protein-tyrosine kinase 6 (Homo sapiens) (UniProt Q13882); test: Inhibition of human recombinant BRK at 15 nM in presence of ATP by radiometric assay relative to control; how it was run: as §1
[10] = molecular target: T1, Aurora kinase C (Homo sapiens); test: Inhibition of human recombinant AurC at 15 nM related to control ULK1
[11] = molecular target: Receptor tyrosine-protein kinase erbB-4 (Homo sapiens) (UniProt Q15303); test: Inhibition of human recombinant ErbB4 at 15 nM related to control ULK1
[12] = molecular target: Macrophage-stimulating protein receptor (Homo sapiens) (UniProt Q04912); test: Inhibition of human recombinant RON at 15 nM related to control ULK1
Sequence of Macrophage-stimulating protein receptor (Homo sapiens) (Q04912 25-304 limits assumed): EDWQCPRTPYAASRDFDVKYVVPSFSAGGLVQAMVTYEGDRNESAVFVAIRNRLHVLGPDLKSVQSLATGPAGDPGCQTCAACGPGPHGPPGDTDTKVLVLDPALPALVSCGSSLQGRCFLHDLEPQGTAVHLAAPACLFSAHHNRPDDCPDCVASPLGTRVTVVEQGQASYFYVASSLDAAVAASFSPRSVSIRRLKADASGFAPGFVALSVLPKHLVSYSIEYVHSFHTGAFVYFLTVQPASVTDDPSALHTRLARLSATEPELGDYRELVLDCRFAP
Sequence of Macrophage-stimulating protein receptor (Homo sapiens) (Q04912 310-1400 limits assumed): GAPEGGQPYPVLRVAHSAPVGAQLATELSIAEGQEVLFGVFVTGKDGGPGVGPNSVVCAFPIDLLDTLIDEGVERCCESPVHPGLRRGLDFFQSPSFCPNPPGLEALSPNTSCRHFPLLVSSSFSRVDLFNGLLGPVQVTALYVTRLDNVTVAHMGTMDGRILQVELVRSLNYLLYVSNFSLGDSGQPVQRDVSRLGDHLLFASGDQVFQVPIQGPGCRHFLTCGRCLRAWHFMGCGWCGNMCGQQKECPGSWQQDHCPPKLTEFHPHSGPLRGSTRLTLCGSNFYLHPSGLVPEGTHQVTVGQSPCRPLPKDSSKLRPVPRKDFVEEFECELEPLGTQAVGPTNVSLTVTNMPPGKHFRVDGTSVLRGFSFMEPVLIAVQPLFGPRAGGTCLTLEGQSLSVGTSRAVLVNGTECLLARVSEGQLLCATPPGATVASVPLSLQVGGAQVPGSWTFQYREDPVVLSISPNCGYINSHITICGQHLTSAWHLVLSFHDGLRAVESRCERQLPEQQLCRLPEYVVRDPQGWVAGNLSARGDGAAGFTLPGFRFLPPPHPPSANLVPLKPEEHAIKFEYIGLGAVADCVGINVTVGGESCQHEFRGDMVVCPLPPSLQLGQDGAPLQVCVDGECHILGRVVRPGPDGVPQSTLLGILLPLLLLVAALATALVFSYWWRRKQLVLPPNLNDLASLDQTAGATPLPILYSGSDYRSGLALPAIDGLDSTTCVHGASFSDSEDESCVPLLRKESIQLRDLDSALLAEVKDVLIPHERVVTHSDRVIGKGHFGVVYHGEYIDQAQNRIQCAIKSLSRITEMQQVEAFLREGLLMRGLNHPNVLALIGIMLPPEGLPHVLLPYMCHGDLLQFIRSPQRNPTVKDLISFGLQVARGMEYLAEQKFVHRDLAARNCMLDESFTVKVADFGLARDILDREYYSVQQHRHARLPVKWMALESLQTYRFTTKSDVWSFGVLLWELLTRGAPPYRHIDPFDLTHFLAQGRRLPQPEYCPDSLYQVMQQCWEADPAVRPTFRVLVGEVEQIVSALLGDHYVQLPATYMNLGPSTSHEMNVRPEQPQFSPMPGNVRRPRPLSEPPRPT

Sequence of Receptor tyrosine-protein kinase erbB-4 (Homo sapiens) (Q15303 whole entry): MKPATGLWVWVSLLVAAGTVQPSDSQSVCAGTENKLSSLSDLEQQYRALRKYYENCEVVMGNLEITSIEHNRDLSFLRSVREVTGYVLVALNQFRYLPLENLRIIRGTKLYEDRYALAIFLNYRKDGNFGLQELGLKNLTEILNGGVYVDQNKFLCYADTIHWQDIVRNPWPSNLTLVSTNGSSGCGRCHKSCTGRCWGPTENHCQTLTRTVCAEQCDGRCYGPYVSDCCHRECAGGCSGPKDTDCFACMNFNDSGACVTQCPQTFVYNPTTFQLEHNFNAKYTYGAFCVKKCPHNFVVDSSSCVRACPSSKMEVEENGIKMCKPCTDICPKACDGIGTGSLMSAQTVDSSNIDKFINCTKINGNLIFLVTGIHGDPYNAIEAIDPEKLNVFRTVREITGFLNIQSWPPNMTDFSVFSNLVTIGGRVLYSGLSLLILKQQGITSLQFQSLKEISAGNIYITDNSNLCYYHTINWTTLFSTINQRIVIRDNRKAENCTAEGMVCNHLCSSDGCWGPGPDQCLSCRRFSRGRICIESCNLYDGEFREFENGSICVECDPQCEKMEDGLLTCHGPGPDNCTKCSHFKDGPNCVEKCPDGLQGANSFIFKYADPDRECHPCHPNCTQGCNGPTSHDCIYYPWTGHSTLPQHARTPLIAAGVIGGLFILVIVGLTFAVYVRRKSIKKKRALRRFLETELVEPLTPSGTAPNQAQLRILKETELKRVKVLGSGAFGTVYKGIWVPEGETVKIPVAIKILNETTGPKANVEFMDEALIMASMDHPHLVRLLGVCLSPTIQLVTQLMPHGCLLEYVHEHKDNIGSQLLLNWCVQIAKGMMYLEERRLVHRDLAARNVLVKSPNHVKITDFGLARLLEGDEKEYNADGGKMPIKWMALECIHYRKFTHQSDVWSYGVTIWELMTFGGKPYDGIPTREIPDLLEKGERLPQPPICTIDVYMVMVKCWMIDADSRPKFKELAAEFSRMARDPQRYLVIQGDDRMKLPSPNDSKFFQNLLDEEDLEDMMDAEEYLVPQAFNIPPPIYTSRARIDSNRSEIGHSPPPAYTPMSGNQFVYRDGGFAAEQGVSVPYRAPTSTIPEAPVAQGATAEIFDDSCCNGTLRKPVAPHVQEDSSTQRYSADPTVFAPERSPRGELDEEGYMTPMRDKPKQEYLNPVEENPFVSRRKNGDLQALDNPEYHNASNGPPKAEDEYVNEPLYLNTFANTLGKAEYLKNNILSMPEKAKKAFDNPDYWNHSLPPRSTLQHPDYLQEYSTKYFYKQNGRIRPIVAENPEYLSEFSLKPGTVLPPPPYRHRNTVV
Sequence of Glycogen synthase kinase-3 beta (Homo sapiens) (P49841 whole entry, looked up): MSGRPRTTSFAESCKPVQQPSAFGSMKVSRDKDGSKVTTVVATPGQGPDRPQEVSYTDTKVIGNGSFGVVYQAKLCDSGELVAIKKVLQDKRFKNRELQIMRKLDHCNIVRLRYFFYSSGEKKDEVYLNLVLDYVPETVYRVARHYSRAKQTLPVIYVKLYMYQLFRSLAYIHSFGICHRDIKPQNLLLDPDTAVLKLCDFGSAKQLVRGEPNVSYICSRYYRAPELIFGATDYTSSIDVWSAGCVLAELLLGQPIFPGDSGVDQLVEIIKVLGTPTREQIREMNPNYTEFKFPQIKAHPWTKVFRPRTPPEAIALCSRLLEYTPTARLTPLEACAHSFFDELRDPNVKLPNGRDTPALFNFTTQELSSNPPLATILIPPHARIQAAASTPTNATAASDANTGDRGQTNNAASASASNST
Sequence of Protein-tyrosine kinase 6 (Homo sapiens) (Q13882 whole entry, looked up): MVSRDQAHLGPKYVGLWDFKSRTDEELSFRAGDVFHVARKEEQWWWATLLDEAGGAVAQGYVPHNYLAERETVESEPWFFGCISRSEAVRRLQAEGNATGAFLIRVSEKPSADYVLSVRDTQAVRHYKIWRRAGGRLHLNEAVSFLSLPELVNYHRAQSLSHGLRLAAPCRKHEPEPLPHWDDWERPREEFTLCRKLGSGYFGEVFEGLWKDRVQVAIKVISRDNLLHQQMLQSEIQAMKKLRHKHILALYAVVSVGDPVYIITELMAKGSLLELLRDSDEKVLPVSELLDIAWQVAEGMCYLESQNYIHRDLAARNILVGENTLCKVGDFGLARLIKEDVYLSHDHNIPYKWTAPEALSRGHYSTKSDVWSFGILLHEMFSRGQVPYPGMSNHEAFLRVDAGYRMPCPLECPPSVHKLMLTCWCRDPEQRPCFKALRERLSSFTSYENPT
Sequence of Mast/stem cell growth factor receptor Kit (Homo sapiens) (P10721 whole entry, canonical isoform): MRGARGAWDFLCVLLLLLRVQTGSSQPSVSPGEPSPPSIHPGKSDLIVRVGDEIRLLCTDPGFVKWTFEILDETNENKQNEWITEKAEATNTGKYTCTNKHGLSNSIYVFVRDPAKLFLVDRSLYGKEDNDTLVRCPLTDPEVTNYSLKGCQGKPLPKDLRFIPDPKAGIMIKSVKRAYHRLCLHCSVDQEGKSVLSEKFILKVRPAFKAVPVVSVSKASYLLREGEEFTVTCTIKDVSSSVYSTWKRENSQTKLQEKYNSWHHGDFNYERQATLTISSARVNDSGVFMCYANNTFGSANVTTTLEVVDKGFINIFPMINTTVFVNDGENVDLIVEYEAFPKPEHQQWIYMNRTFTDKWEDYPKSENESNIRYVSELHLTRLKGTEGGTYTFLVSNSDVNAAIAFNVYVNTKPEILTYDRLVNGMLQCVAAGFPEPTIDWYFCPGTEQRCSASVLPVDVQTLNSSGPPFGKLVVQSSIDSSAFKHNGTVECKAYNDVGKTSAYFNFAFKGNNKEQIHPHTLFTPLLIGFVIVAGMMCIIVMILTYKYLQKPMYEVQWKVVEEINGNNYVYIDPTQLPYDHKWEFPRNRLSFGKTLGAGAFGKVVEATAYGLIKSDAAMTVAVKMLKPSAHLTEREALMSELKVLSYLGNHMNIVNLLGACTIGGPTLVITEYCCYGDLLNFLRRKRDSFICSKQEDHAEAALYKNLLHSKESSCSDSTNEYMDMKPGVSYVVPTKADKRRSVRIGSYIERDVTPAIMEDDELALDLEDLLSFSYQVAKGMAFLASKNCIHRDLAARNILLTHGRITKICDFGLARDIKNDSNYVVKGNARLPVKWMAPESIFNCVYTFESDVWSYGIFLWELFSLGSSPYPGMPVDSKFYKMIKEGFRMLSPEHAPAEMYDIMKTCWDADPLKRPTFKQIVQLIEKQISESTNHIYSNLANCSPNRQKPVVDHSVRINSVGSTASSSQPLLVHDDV
Sequence of Phosphorylase b kinase gamma catalytic chain, skeletal muscle/heart isoform (Homo sapiens) (Q16816 whole entry, looked up, canonical isoform): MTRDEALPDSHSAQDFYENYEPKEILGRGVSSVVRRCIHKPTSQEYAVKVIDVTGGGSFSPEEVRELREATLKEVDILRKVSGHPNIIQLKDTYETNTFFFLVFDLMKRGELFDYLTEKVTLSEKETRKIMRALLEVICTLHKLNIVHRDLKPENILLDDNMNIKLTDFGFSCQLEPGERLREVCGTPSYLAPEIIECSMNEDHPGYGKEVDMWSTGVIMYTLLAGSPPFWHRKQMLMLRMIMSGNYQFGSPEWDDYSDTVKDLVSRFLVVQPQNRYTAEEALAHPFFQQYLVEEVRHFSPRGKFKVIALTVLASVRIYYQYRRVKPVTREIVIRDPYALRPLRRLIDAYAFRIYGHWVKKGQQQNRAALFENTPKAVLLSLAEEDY

CNC(=O)c1ccccc1Oc1nc(Nc2cc(OC)c(OC)c(OC)c2)ncc1Br
inhibition [1]: 73%
inhibition [2]: 7%
inhibition [3]: 0%
inhibition [4]: 0%
inhibition [5]: 1%
inhibition [6]: 23%
fold change (FC) [7]: 0
fold change (FC) [8]: 0.04

CC(C)[C@H](NC(=O)c1cc(-c2cnn3cc(-c4ccc(OCCN5CCCCC5)cc4)cnc23)cs1)C(F)(F)F
inhibition [9]: 8%
fold change (FC) [10]: 0.09
fold change (FC) [11]: 0
fold change (FC) [12]: 0.02

From ChEMBL document CHEMBL5653631, “A Potent and Selective ULK1 Inhibitor Suppresses Autophagy and Sensitizes Cancer Cells to Nutrient Stress” (iScience, 2018)
